Experimental data from different studies.
Lines come from different studies, so protocols differ.
Target: Activin receptor type-2B (ACVR2B, Homo sapiens, UniProt Q13705)

SMILES | read-out | technique | tested at | remaining binding [%]
CN(c1nccc(-c2cnn3ncccc23)n1)C1CC1 | binding |  | 1 µM | 100
CC1=C(C#N)C(c2ccc3c(c2)c(NC(=O)c2ccccc2C)nn3C)C(C#N)=C(C)N1 | binding | competition with immobilised ligand | 1 µM | 100
Nc1ncc2c(n1)-c1c([nH]c3ccc(C#CC4CC4)cc13)CCCC2 | binding | competition with immobilised ligand | 1 µM | 89
CCN1CCN(Cc2ccc(C(=O)Nc3ccc(C)c(Oc4ccc5c(c4)CC(=O)N5)c3)cc2C(F)(F)F)CC1 | binding | competition with immobilised ligand | 1 µM | 100
O=C(c1ccc(Nc2nccc(-c3cc4ccccc4s3)n2)cc1)N1CCC(N2CCCC2)CC1 | binding | competition with immobilised ligand | 1 µM | 88
COc1ccnn2ncc(-c3ccnc(N(C)C)n3)c12 | binding |  | 1 µM | 100
O=C(Nc1cccnn1)N1CC(C/C=C/c2cncc(Oc3ccc(C(F)(F)F)cn3)n2)C1 | cell-free assay | competition with immobilised ligand | 1 µM | 98
O=C(NCCCN1CCOCC1)c1ccc(Nc2ncc(Cl)c(-c3ccc(Cl)s3)n2)cc1 | binding | competition with immobilised ligand | 1 µM | 81
CO[C@@H](C)c1c(Nc2ccc([C@@H](N(C)C(=O)C3CCS(=O)(=O)CC3)C(F)(F)F)cc2)cnc2cc(Cl)nn12 | cell-free assay | competition with immobilised ligand | 1 µM | 100
O=C(Nc1c[nH]nc1C(=O)NC1CCNCC1)c1cc(F)cc(F)c1 | binding | competition with immobilised ligand | 1 µM | 100
COc1cnc(Nc2cccc(S(N)(=O)=O)c2)nc1N1CCN(c2ccccc2)CC1 | binding | competition with immobilised ligand | 1 µM | 100
CN(C)c1ncc(F)c(-c2cnn3ncccc23)n1 | binding | competition with immobilised ligand | 1 µM | 95
Cc1cc(C)c(-n2ccn3nc(-c4cccnc4)cc23)cc1NC(=O)c1cc(C#N)cc(S(F)(F)(F)(F)F)c1 | binding | competition with immobilised ligand | 0.1 µM | 88.7
c1cnn2ncc(-c3ccnc(N4CCC45COC5)n3)c2c1 | binding |  | 1 µM | 90
O=c1nc(-c2ccccn2)sc2ccccc12 | binding | competition with immobilised ligand | 1 µM | 100
N[C@H]1CCN(c2nccc(-c3cnn4ncccc34)n2)C1 | binding | competition with immobilised ligand | 1 µM | 93
COc1cnc(Nc2cccc(S(N)(=O)=O)c2)nc1N1CCN(c2ccccc2)C(=O)C1 | binding | competition with immobilised ligand | 1 µM | 100
O=C(c1ccc(Nc2ncc(Cl)c(-c3cc4ccccc4s3)n2)cc1)N1CCC(N2CCCC2)CC1 | binding | competition with immobilised ligand | 1 µM | 53
CN(C)c1nccc(-c2cnc3ncccn23)n1 | binding |  | 1 µM | 100
Cc1c[nH]c2nccc(Oc3c(F)cc(Nc4cc(Cl)nc(N)n4)cc3F)c12 | cell-free assay | competition with immobilised ligand | 0.1 µM | 100
